In ChEMBL document CHEMBL1125574, “Structure and DNA binding activity of analogues of 1,5-bis(4-amidinophenoxy)pentane (pentamidine)” (J Med Chem, 1992):

Tests used:
[1] = test system: Nucleic Acid; assay: Denaturation temperature change on binding on GC to poly(dGC)-poly(dGC); assay type: functional
In short: (§1)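 Synthetic homopolymer, poly(dA)·poly(dT) or poly(dG-dC)·poly(dG-dC), at an initial absorbance of 0.15 A259. Samples were heated at 18 °C/h while absorbance at 259 nm was logged every 0.2 °C. Tm was taken as the curve midpoint between graphically chosen start and end temperatures. ΔTm is relative to the free polymer's Tm in the same run, averaged over at least two determinations with standard errors.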

[2] = test system: Nucleic Acid; assay: Denaturation temperature change on binding to AT to poly (dA)-poly(dT); assay type: functional; in short: as §1
[3] = test system: Nucleic Acid; assay: DNA binding property estimated by measuring denaturation temperature on GC to poly (dGC)-poly(dGC), normalized to ethidium bromide
[4] = test system: Calf thymus DNA; assay: Denaturation temperature change on binding to calf thymus DNA; assay type: functional
In short: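 Calf thymus DNA at an initial absorbance of 0.3 A259 was heated at 18 °C/h, recording absorbance at 259 nm at 0.2 °C intervals. The melting midpoint was set from graphically selected start and end temperatures. ΔTm was taken against the DNA-alone Tm from the same experiment, as the mean of at least two determinations with standard errors.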

[5] = test system: Nucleic Acid; assay: DNA binding activity as denaturation temperatures on AT to poly (dA)-poly(dT) normalized to ethidium bromide; assay type: functional

SMILES	ΔTm [1]	ΔTm [2]	ΔTm [3]	ΔTm [4]	ΔTm [5]
N=C(N)c1ccc(OCCCCCOc2ccc(C(=N)N)cc2)cc1	3.2	22.9	0.6	10.7	2.3
N=C(N)c1ccc(-c2cc3ccc(C(=N)N)cc3[nH]2)cc1	6.9	42	1.3	21.5	4.2
N=C(N)c1ccc(OCCCCCCOc2ccc(C(=N)N)cc2N)c(N)c1	2.8	18.4	0.5	9.5	1.9
N=C(N)c1ccc(OCCCCCOc2ccc(C(=N)N)cc2[N+](=O)[O-])c([N+](=O)[O-])c1	3.2	21.6	0.6	9.7	2.2
COc1cc(C(=N)N)ccc1OCCCOc1ccc(C(=N)N)cc1OC	3.4	38	0.6	16.3	3.8
N=C(N)c1ccc(NCCCCNc2ccc(C(=N)N)cc2)cc1	2.8	18.7	0.5	10.3	1.9
N=C(N)c1ccc(OCCCOc2ccc(C(=N)N)cc2N)c(N)c1	5.2	32.2	1	13.6	3.3
N=C(N)c1ccc(NCCCNc2ccc(C(=N)N)cc2N)c(N)c1	4.8	25.6	0.9	12.4	2.6
N=C(N)c1ccc(NCCCCCNc2ccc(C(=N)N)cc2N)c(N)c1	3.3	20.9	0.6	11	2.1
Cn1cc(NC(=O)c2cc(NC(=O)CNC(=N)N)cn2C)cc1C(=O)NCCC(=N)N	1.1	46.6	0.2	19	4.7
N=C(N)c1cccc(OCCCCCOc2cccc(C(=N)N)c2)c1	2.2	7.6	0.4	7.6	0.8
N=C(N)c1ccc(NCCCNc2ccc(C(=N)N)cc2)cc1	3	25.7	0.6	11.6	2.6
N=C(N)c1ccc(OCCOc2ccc(C(=N)N)cc2[N+](=O)[O-])c([N+](=O)[O-])c1	1.9	10.3	0.4	5.6	1
N=C(N)c1ccc(OCCCCOc2ccc(C(=N)N)cc2)cc1	3.1	17.9	0.6	8.3	1.8
N=C(N)c1ccc(OCCCCCCOc2ccc(C(=N)N)cc2)cc1	2.8	19	0.5	9.1	1.9
N=C(N)c1ccc(OCCCOc2ccc(C(=N)N)cc2)cc1	4.5	32	0.8	14.7	3.2
N=C(N)c1ccc(OCCCCOc2ccc(C(=N)N)cc2[N+](=O)[O-])c([N+](=O)[O-])c1	3.5	14.7	0.7	9.6	1.5
N=C(N)c1ccc(NCCNc2ccc(C(=N)N)cc2N)c(N)c1	3	16.8	0.6	9.8	1.7
N=C(N)c1ccc(OCCOc2ccc(C(=N)N)cc2)cc1	1.3	7.5	0.2	5.4	0.8

SMILES	ΔTm [1]	ΔTm [2]	ΔTm [3]	ΔTm [4]	ΔTm [5]
CC[n+]1c(-c2ccccc2)c2cc(N)ccc2c2ccc(N)cc21	9.9	12.4	1	12.4	1
N=C(N)c1ccc(NCCCCCNc2ccc(C(=N)N)cc2[N+](=O)[O-])c([N+](=O)[O-])c1	6.2	22.1	1.2	12.7	2.2
COc1cc(C(=N)N)ccc1OCCCCOc1ccc(C(=N)N)cc1OC	1.1	22.9	0.2	10.2	2.3
COc1cc(C(=N)N)ccc1OCCCCCOc1ccc(C(=N)N)cc1OC	2.7	27.2	0.5	12	2.7
N=C(N)c1ccc(NCCCNc2ccc(C(=N)N)cc2[N+](=O)[O-])c([N+](=O)[O-])c1	5	26.6	0.9	12.4	2.7
N=C(N)c1ccc(OCCOc2ccc(C(=N)N)cc2N)c(N)c1	3	16.4	0.6	8.8	1.7
N=C(N)c1ccc(NCCCCNc2ccc(C(=N)N)cc2N)c(N)c1	4.6	13.2	0.9	10.5	1.3
Cn1cc(NC(=O)c2cc(NC(=O)c3cc(NC=O)cn3C)cn2C)cc1C(=O)NCCC(=N)N	1.9	30.5	0.4	11.5	3.1
N=C(N)c1ccc(NCCCCCNc2ccc(C(=N)N)cc2)cc1	4.4	20.7	0.8	11.3	2.1
N=C(N)c1ccc(OCCCCCOc2ccc(C(=N)N)cc2Cl)c(Cl)c1	4.6	24.3	0.9	10.5	2.5
N=C(N)c1ccc(OCCCCOc2ccc(C(=N)N)cc2Cl)c(Cl)c1	4.2	20.3	0.8	8.9	2.1
N=C(N)c1cccc(OCCCCCCOc2cccc(C(=N)N)c2)c1	2.5	8.1	0.5	7.3	0.8
N=C(N)c1ccc(OCCCCCOc2ccc(C(=N)N)cc2N)c(N)c1	3.2	20.7	0.6	10.8	2.1
N=C(N)c1ccc(OCCCCOc2ccc(C(=N)N)cc2N)c(N)c1	3.7	19.4	0.7	9.6	2
N=C(N)c1cccc(OCCCOc2cccc(C(=N)N)c2)c1	3	8.5	0.6	7.6	0.9
N=C(N)c1cccc(OCCCCOc2cccc(C(=N)N)c2)c1	2.6	15.2	0.5	8.1	1.5
N=C(N)c1ccc(NCCCCCCNc2ccc(C(=N)N)cc2)cc1	2.9	12.9	0.5	9.1	1.3
N=C(N)c1ccc(NCCCCCCNc2ccc(C(=N)N)cc2N)c(N)c1	3.6	15	0.7	8.3	1.5
